# Data as given in ChEMBL document CHEMBL4732120, “Discovery of novel PARP/PI3K dual inhibitors with high efficiency against BRCA-proficient triple negative breast cancer” (Eur J Med Chem, 2021).
# Legend:
# [1] = biological target: Poly [ADP-ribose] polymerase 2 (Homo sapiens, UniProt Q9UGN5); assay: Inhibition of PARP2 (unknown origin)
# [2] = Intrinsic clearance in rat liver microsomes measured after 1 hr; format: ADME, Microsome; conditions: read-out: CLH
# Summary of the method: (§1)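 Compound incubated 1 h with mouse, rat, dog, monkey or human liver microsomes. Derived values were the elimination rate constant k, the elimination half-life T1/2 and the intrinsic clearance CLint.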
# MDA-MB-468 [3] = assay: Antitumor activity against human MDA-MB-468 cells xenografted in BALB/c mouse assessed as tumor growth inhibition at 50 mg/kg, ip administered every two days for 34 days relative to control; conditions: MDA-MB-468, ip, 816 h, read-out: TGI
# [4] = Elimination half life in rat liver microsomes measured after 1 hr; format: ADME, Microsome; conditions: read-out: beta t1/2; summary of the method: as §1
# [5] = Intrinsic clearance in monkey liver microsomes measured after 1 hr; format: ADME, Macaca mulatta, Microsome; conditions: rhesus monkey, read-out: CLH; summary of the method: as §1
# MDA-MB-468 [6] = assay: Antiproliferative activity against human MDA-MB-468 cells measured after 7 days by Celltiter-glo assay; format: functional, cell-based; conditions: MDA-MB-468, 168 h
# Summary of the method: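 MDA-MB-468 cells grown in RPMI1640 with 10% FBS at 37 °C, 5% CO2. Seeded the day before dosing, grown 12 h, then exposed to a range of concentrations for 7 days. Viability read by CellTiter-Glo luminescence after 10 min at room temperature. Inhibition % = (1 − (RLU cpd − blank)/(RLU DMSO − blank)) × 100. IC50 from nonlinear regression of normalized dose-response.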
# [7] = Elimination rate constant in rat liver microsomes measured after 1 hr; format: ADME, Microsome; summary of the method: as §1
# [8] = Toxicity in Sprague-Dawley rat assessed as change in body weight at 1000 mg/kg, po administered as single dose measured during adaptation period (reference value: 258 +/- 13 g); format: organism-based; conditions: in vivo
# MDA-MB-468 [9] = assay: Induction of apoptosis in human MDA-MB-468 cells assessed as late apoptotic cells at 1 uM measured after 72 hrs by Annexin V-FITC/propidium iodide staining based flow cytometry (reference value: 0.78%); format: functional
# [10] = Elimination rate constant in mouse liver microsomes measured after 1 hr; format: ADME, Microsome; summary of the method: as §1
# [11] = Elimination half life in dog liver microsomes measured after 1 hr; format: ADME, Canis lupus familiaris, Microsome; conditions: read-out: beta t1/2; summary of the method: as §1
# [12] = biological target: Phosphatidylinositol 4,5-bisphosphate 3-kinase catalytic subunit beta isoform (Homo sapiens, UniProt P42338); assay: Inhibition of PI3Kbeta (unknown origin)
# Phosphatidylinositol 4,5-bisphosphate 3-kinase catalytic subunit beta isoform, sequence (P42338 whole entry, canonical isoform): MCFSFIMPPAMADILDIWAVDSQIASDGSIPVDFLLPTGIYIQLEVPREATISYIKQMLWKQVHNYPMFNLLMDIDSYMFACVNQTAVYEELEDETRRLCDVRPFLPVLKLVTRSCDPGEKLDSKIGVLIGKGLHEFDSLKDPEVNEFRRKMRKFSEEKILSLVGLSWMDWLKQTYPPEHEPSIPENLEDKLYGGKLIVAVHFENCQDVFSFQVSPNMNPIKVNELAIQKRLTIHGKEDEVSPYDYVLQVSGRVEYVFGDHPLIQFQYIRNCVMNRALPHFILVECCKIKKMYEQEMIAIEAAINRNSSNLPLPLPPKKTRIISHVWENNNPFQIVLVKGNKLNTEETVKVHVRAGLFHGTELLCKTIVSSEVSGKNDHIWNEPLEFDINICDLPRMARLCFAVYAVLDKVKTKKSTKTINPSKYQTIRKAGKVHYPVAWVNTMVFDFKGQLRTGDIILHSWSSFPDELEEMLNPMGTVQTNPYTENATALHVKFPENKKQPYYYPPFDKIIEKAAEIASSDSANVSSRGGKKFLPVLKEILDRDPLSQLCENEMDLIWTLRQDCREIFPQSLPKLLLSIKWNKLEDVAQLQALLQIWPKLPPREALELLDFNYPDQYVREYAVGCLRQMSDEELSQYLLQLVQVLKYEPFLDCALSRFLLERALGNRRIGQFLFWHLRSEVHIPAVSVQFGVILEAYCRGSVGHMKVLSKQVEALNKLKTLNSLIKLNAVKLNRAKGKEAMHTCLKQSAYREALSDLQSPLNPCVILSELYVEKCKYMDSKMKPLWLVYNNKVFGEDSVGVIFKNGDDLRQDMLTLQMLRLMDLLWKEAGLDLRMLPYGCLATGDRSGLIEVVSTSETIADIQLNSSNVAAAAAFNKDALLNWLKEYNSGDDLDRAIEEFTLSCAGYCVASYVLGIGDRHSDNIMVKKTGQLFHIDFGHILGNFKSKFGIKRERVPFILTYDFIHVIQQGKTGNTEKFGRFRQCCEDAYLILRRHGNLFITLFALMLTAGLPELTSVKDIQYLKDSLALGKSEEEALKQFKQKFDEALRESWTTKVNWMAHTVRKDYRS
# [13] = biological target: Phosphatidylinositol 4,5-bisphosphate 3-kinase catalytic subunit gamma isoform (Homo sapiens, UniProt P48736); assay: Inhibition of PI3Kgamma (unknown origin)
# Phosphatidylinositol 4,5-bisphosphate 3-kinase catalytic subunit gamma isoform, sequence (P48736 whole entry, canonical isoform): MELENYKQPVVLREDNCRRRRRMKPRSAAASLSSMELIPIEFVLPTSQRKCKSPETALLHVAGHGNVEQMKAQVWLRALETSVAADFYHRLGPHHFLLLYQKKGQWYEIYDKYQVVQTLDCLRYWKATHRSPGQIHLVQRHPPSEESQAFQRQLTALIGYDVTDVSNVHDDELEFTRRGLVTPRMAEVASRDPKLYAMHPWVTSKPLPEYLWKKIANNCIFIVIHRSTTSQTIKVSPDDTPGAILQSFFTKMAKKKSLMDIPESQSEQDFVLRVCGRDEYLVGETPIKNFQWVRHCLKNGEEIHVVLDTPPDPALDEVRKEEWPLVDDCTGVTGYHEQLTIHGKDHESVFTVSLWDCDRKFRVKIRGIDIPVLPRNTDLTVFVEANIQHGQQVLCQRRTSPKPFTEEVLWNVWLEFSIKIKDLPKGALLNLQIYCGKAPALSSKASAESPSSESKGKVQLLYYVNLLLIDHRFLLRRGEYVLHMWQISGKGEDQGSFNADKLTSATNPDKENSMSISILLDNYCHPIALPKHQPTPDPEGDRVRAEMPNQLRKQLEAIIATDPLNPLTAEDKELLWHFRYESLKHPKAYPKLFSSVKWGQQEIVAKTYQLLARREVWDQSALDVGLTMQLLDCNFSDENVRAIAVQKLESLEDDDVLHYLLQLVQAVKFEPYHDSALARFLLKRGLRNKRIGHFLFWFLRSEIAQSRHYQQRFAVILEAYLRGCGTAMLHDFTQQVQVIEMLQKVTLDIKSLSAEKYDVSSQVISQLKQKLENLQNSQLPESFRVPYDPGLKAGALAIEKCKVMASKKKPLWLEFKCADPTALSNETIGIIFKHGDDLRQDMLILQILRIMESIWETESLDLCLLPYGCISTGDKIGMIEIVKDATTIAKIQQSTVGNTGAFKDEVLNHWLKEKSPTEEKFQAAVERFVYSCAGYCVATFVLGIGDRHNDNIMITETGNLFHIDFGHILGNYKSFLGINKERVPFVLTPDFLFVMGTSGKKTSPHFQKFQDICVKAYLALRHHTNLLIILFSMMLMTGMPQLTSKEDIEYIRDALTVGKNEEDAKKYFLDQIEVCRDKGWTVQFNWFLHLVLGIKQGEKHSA
# [14] = Elimination rate constant in monkey liver microsomes measured after 1 hr; format: ADME, Macaca mulatta, Microsome; conditions: rhesus monkey; summary of the method: as §1
# [15] = Intrinsic clearance in dog liver microsomes measured after 1 hr; format: ADME, Canis lupus familiaris, Microsome; conditions: read-out: CLH; summary of the method: as §1
# [16] = biological target: Poly [ADP-ribose] polymerase 1 (Homo sapiens, UniProt P09874); assay: Inhibition of PARP1 (unknown origin)
# Poly [ADP-ribose] polymerase 1, sequence (P09874 whole entry): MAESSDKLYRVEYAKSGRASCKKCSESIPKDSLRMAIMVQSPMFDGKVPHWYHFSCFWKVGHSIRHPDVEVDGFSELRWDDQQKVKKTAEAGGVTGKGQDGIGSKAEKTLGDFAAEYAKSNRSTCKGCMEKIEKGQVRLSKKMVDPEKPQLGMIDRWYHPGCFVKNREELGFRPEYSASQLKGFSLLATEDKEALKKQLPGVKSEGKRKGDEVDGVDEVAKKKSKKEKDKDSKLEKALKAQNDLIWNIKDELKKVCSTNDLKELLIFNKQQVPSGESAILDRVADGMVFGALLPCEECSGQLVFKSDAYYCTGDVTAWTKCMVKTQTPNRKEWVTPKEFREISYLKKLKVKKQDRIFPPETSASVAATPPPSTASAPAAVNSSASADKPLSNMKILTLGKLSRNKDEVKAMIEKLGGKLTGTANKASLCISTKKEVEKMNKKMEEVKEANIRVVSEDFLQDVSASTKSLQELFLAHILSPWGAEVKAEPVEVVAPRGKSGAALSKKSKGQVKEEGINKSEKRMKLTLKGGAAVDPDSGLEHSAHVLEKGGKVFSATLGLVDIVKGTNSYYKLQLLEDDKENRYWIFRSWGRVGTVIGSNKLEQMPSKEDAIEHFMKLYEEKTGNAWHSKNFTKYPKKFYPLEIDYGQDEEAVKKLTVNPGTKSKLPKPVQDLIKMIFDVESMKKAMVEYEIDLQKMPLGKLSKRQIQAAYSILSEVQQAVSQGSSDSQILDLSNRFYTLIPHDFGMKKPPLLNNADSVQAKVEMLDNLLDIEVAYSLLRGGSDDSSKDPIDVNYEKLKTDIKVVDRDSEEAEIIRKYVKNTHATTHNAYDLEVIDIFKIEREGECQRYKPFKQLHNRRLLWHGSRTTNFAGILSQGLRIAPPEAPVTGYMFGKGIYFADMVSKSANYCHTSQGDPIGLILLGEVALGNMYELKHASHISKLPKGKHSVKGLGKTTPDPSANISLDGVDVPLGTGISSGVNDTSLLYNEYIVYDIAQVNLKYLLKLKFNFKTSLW
# Summary of the method: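 PARP-1 and PI3Kα enzyme inhibition. IC50 taken from dose-response curves and given as mean ± SD of three independent experiments.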
# [17] = Toxicity in Sprague-Dawley rat assessed as change in body weight at 1000 mg/kg, po administered as single dose measured on day 2 (reference value: 273 +/- 15 g); format: organism-based; conditions: in vivo, 48 h, time 2 day
# [18] = biological target: Voltage-gated inwardly rectifying potassium channel KCNH2 (Homo sapiens, UniProt Q12809); assay: Inhibition of human ERG
# Voltage-gated inwardly rectifying potassium channel KCNH2, sequence (Q12809 whole entry, canonical isoform): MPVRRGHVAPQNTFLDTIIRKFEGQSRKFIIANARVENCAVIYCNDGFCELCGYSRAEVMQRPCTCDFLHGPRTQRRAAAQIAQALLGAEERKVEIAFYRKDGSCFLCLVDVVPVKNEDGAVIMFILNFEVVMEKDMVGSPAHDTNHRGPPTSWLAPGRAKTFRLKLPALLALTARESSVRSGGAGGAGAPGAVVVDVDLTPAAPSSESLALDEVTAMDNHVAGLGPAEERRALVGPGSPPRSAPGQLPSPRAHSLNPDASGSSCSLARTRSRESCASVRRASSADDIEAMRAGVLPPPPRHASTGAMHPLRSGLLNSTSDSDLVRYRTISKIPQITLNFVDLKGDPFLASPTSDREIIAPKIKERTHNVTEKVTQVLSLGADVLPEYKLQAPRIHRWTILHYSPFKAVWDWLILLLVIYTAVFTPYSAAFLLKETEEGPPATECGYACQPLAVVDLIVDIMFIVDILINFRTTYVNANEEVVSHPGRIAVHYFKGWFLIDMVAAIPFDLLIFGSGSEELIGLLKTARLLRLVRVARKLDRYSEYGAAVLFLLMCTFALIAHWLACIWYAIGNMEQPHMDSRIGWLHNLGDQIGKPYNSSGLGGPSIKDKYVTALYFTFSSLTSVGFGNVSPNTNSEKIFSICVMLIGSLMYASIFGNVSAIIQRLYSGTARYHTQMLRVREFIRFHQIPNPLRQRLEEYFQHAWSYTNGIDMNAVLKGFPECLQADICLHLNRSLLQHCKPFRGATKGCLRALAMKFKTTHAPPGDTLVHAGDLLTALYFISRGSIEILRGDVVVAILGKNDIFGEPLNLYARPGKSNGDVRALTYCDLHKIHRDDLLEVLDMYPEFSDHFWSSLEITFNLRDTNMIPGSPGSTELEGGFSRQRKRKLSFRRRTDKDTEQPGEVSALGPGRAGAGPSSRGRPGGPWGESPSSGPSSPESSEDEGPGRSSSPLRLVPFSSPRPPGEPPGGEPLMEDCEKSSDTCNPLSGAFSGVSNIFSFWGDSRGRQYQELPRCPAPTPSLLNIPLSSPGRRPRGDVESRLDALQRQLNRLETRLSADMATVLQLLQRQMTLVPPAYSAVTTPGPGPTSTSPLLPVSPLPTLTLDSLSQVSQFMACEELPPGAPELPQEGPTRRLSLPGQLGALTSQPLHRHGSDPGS
# [19] = biological target: T1, Phosphatidylinositol 4,5-bisphosphate 3-kinase catalytic subunit delta isoform (Homo sapiens, UniProt O00329); assay: Inhibition of PI3Kdelta (unknown origin)
# T1 sequence (O00329 whole entry): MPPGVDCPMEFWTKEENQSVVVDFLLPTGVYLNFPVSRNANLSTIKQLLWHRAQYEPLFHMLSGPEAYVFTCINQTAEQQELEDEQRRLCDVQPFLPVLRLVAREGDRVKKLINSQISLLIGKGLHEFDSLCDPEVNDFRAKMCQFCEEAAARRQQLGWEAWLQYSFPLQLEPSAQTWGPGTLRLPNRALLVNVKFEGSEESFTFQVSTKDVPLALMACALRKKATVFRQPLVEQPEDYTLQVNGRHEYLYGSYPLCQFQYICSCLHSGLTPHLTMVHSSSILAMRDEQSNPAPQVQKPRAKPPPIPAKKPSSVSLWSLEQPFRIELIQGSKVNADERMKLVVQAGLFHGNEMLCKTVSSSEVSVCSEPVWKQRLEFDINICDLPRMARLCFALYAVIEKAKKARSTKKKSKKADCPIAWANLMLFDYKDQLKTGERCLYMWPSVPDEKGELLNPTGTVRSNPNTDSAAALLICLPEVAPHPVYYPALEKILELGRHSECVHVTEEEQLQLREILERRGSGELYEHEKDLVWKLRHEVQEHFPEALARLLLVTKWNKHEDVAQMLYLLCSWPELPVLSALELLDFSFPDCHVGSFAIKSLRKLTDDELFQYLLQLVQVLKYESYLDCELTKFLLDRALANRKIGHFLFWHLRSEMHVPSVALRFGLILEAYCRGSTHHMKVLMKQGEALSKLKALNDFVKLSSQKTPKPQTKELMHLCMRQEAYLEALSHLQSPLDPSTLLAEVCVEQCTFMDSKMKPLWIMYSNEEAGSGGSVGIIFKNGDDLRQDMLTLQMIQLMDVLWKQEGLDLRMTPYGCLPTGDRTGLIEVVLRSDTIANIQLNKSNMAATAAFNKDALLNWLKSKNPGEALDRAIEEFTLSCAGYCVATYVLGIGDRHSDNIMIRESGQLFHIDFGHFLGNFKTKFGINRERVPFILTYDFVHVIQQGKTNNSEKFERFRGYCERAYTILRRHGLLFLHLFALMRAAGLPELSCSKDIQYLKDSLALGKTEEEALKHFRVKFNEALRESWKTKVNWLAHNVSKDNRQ
# [20] = Apparent permeability across basolateral to apical side in human Caco2 cells assessed as drug recovery at 5 uM measured after 120 mins; format: ADME, cell-based; conditions: Caco-2, read-out: Drug recovery
# Summary of the method: (§2)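 Bidirectional permeability run, apical-to-basolateral and basolateral-to-apical. Test compound at 5 µM, incubated 120 min. Papp (10^-6 cm/s), recovery (%) and efflux ratio reported as the mean of two experiments.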
# [21] = Intrinsic clearance in mouse liver microsomes measured after 1 hr; format: ADME, Microsome; conditions: read-out: CLH; summary of the method: as §1
# [22] = Elimination half life in monkey liver microsomes measured after 1 hr; format: ADME, Macaca mulatta, Microsome; conditions: rhesus monkey, read-out: beta t1/2; summary of the method: as §1
# [23] = Elimination rate constant in dog liver microsomes measured after 1 hr; format: ADME, Canis lupus familiaris, Microsome; summary of the method: as §1
# [24] = Toxicity in Sprague-Dawley rat assessed as change in body weight at 1000 mg/kg, po administered as single dose measured on day 7 (reference value: 298 +/- 14 g); format: organism-based; conditions: in vivo, 168 h, time 7 day
# [25] = Apparent permeability across basolateral to apical side in human Caco2 cells at 5 uM measured after 120 mins; format: ADME, cell-based; conditions: Caco-2; summary of the method: as §2
# [26] = Elimination half life in human liver microsomes measured after 1 hr; format: ADME, Microsome; conditions: read-out: beta t1/2; summary of the method: as §1
# MDA-MB-468 [27] = assay: Induction of apoptosis in human MDA-MB-468 cells assessed as necrotic cells at 1 uM measured after 72 hrs by Annexin V-FITC/propidium iodide staining based flow cytometry (reference value: 0.13%); format: functional
# Poly [ADP-ribose] polymerase 2, sequence (Q9UGN5 whole entry): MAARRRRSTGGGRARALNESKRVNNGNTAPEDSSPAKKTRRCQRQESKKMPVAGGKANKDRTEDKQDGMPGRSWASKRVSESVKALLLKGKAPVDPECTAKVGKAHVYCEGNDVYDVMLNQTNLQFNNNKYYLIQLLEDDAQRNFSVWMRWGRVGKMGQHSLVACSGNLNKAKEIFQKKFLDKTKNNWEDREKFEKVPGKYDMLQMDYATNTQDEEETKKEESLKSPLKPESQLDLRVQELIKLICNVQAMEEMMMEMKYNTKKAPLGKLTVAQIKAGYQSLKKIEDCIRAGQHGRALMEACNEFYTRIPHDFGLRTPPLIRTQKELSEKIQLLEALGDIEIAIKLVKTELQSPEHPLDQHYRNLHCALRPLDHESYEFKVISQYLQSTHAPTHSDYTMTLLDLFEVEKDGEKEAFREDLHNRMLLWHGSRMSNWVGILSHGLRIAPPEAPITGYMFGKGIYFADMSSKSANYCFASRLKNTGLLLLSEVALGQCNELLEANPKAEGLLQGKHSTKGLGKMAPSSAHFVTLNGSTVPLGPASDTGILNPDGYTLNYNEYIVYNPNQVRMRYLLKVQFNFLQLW
compound,measurement,setting,value
NC(=O)c1cccc2cc(C(=O)N3CCN(c4nc(-c5cnc(NC(=O)CN6CCOCC6)cc5C(F)(F)F)nc(N5CCOCC5)n4)CC3)oc12,IC50,[1],6.2 nM
same,microsomal CLint,[2],32.9 µL/min/mg
same,inhibition in vivo at 50 mg/kg,MDA-MB-468 [3],54.6%
same,half-life,[4],42.2 min
same,microsomal CLint,[5],30.7 µL/min/mg
same,IC50,MDA-MB-468 [6],1400 nM
same,k el at 1 h,[7],0.000275 s⁻¹
same,Activity,[8],256 g
same,Activity,MDA-MB-468 [9],13.5%
same,k el at 1 h,[10],0.000663 s⁻¹
same,half-life,[11],47.3 min
same,IC50,[12],376 nM
same,IC50,[13],1100 nM
same,k el at 1 h,[14],0.000255 s⁻¹
same,microsomal CLint,[15],29.3 µL/min/mg
same,IC50,[16],13.8 nM
same,Activity,[17],267 g
same,IC50,[18],29400 nM
same,IC50,[19],197 nM
same,"recovery at 2 h, 5 µM",[20],99.9%
same,microsomal CLint,[21],79.7 µL/min/mg
same,half-life,[22],59.1 min
same,k el at 1 h,[23],0.000245 s⁻¹
same,Activity,[24],281 g
same,"Papp B→A at 2 h, 5 µM",[25],22.1 ×10⁻⁶ cm/s
same,half-life,[26],107 min
same,Activity,MDA-MB-468 [27],3.47%
